# In the library only some 3.5% were active in any assay of this set; here they are far more common.
# MrgX1 antag = blocks BAM8-22 activation of human MrgX1 receptor | B-score at 10 µM | Q96LB2 | 310,000 compounds, 1.3% hits | MRGX1-HEK293 calcium flux, Fluo-4, BAM8-22 antagonism; active compounds read low;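 active means calcium-response B-score plate-corrected more than 3 library SD below zero, starting fluorescence within 5 deviations, no agonist response on first addition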;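 further: peak minus trough fluorescence over baseline after final BAM8-22 challenge near maximal dose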
# Target sequence (Q96LB2 whole entry, looked up): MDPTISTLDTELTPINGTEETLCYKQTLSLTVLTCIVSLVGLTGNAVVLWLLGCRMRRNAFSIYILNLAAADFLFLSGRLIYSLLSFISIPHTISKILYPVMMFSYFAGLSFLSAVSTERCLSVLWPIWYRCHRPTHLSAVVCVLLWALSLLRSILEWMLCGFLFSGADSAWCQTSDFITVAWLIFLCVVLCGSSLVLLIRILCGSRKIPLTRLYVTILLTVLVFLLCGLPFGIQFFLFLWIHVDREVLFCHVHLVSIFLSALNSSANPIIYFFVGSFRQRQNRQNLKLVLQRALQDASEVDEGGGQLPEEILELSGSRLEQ
# RGS4 act = potentiators or activators of RGS4; B-score at 10 µM; HEK293 M3R/inducible RGS4, carbachol calcium flux Fluo4; active compounds read low; 310,000 compounds, 0.92% hits;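 active means B-score of the integrated calcium signal more than 4 SD below the library mean, with starting fluorescence not abnormally high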;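 further: negative B-score means reduced calcium response which marks RGS4 activation or potentiation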
#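 Also added: carbachol at ECmax as muscarinic agonist stimulus; Assay system: HEK293 cells with stable M3R and inducible RGS4; Timing: overnight RGS4 induction, 30 min dye load 37 °C, 20 min compound RT; Measured by: Fluo4-AM (2 µM) calcium-flux fluorescence, kinetic read.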
# MrgX1 ag = agonists of human MrgX1 receptor | Q96LB2 | MrgX1-HEK293 cells, Fluo-4 calcium fluorescence, agonist mode; active compounds read high | B-score at 10 µM | 310,000 compounds, 0.44% hits | AID 588627;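 active means calcium response B-score plate-corrected fluorescence ratio at least 3 library SD, with starting fluorescence B-score inside 5 SD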
#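 Test system: HEK293 cells stably expressing human MrgX1 receptor; Input: fifteen thousand cells per well; Dosing: compound delivered in addition one of three; Schedule: overnight seeding, then 1 h dark dye loading; Technique: Fluo-4 NW calcium fluorescence; Measure: B-scored fluorescence response ratio; Controls: positive and negative controls per plate.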
# RGS4 block = human RGS4 inhibition. P49798. 310,000 compounds, 0.45% hits. AID 463165. B-score at 10 µM. HEK293 M3R/RGS4 inducible, Fluo-4 calcium flux; active compounds read high; triggered by carbachol at its EC20;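 active means B-score, a plate-corrected calcium signal, over three deviations above library mean, with baseline fluorescence within five deviations of library mean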;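 further: RGS4 expression induced by doxycycline in cells with stable M3 receptor; B-score is computed from the integrated fluorescence ratio over baseline after carbachol; higher B-score means a larger calcium signal and so more RGS4 inhibition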
# Target sequence (P49798 whole entry, looked up): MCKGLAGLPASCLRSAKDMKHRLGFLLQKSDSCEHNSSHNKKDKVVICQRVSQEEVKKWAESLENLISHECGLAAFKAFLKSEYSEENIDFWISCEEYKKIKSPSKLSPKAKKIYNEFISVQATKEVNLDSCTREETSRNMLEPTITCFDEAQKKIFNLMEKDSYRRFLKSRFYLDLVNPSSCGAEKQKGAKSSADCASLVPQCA
# MrgX1 allo act = allosterically activates human MrgX1 receptor signaling; Q96LB2; MrgX1-HEK293, Fluo-4 calcium flux, FDSS; active compounds read high; B-score at 10 µM; 310,000 compounds, 0.63% hits; AID 588675;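 active means plate-corrected calcium response at least 3 library SD above typical, normal starting fluorescence, not activating the receptor alone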;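 further: compound read alongside a low EC10 to EC30 dose of BAM8-22 agonist; peak minus trough fluorescence over baseline measured at the second addition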
# The depositor's hits bear a star; i = inactive; nt = no result shown.
SMILES,MrgX1 antag,RGS4 act,MrgX1 ag,RGS4 block,MrgX1 allo act
Fc1ccccc1CNC1CN2CCC1CC2 (stereo unspecified),i,i,i,i,i
Cc1cc(C=C2C(=O)N(C)C(=S)N(C)C2=O)c(C)n1C1CCCCC1,i,i,47*,i,i
CN1CCN(CCOC2c3ccccc3CSc3ccc(Cl)cc32)CC1 (stereo unspecified),-9.38*,i,i,i,i
Cc1c(C(=O)N2CCC3(CC2)OCCO3)oc2ccccc12,i,i,i,i,i
COc1ccc(-[n+]2c(-c3ccccc3)cc(-c3ccc(C)cc3)cc2-c2ccccc2)cc1,-6.69*,-7.55*,i,i,14.3*
C#CC1(OC(=O)c2ccccc2)CC(C)N(C)CC1C (stereo unspecified),i,-7.03*,i,i,i
CC1CCC(C(C)C)C(OC(=O)Cn2c(COc3ccccc3)[n+](C)c3ccccc32)C1 (stereo unspecified),-14.4*,-8.03*,i,i,i
CCc1ccc(NP(=O)(Oc2ccccc2F)Oc2ccccc2F)cc1,i,i,i,i,i
CCOP(=S)(OCC)c1ccc(N(C)C)cc1,i,i,i,i,10.2*
CN1C(=O)/C(=C\c2ccc(N3CCCCC3)o2)C(=O)NC1=S,i,i,28.8*,i,i
C=CCOC(=O)C1=C(C)OC(N)=C(C#N)C12C(=O)N(CN1CCOCC1)c1ccccc12 (stereo unspecified),i,i,i,i,i
C=CCn1c(C)c(C=C2C(=O)NC(=O)NC2=O)c2ccccc21,i,i,39.2*,i,i
COC(=O)C1=Nc2ccccc2/C1=C\c1c(O)n(-c2cc(OC)ccc2OC)c(=O)[nH]c1=O,i,i,i,i,i
CCCCCn1c(=O)c(C(=O)Nc2cccc(C)n2)c(O)c2ccccc21,i,i,i,i,i
Cn1c(O)c(/C=C/C=Nc2ccccc2)c(=O)n(C)c1=S,-8.54*,i,i,i,i
Clc1ccc(CCNCc2ccncc2)c(Cl)c1,i,i,i,i,i
O=C(c1ccc2c3c(cccc13)CC2)C1CCCN(CC2CC2)C1 (stereo unspecified),i,i,i,i,i
COC(=O)C(O)(c1ccc(NC(=S)NC(=O)c2ccc(Cl)cc2Cl)c(C)c1)C(F)(F)F (stereo unspecified),i,i,i,i,i
COC(=O)c1ccccc1NC(=O)N1C[C@@H]2C[C@@H](C1)c1cccc(=O)n1C2,i,i,i,i,i
CCN1CCN(Cc2cc(C(C)(C)C)c(O)c(C(C)(C)C)c2)CC1,i,i,i,i,i
CC1CN=C(Nc2ccccc2)S1 (stereo unspecified),i,i,i,i,i
CN1CCc2nc(SCC(=O)OC(C)(C)C)c(C#N)cc2C1,i,i,i,i,i
O=C1NC(=O)N(c2ccc(Cl)cc2)C(=O)/C1=C\c1ccc(Sc2nc3ccccc3[nH]2)o1,i,i,i,i,16.6*
CCCOC(=O)c1ccc(-[n+]2c(-c3ccccc3)cc(-c3ccccc3)cc2-c2ccccc2)cc1,i,-7.16*,34*,i,i
CCn1cc(C(=O)N2CCC3(CC2)OCCO3)c(=O)c2cc(S(=O)(=O)N3CCCC3)ccc21,i,i,i,i,i
SMILES,MrgX1 antag,RGS4 act,MrgX1 ag,RGS4 block,MrgX1 allo act
CCOc1cccc(=NC2CCCCC2)c2c(C)n(C)c(C)c12,-5.99*,i,i,i,i
C=C1C(=O)O[C@@H]2C[C@@H](C)[C@@H]3C4OC4C(=O)[C@@]3(C)[C@@H](O)[C@H]12 (stereo partly specified),i,i,i,5.15*,i
CS(=O)(=O)Nc1ccc(Cc2noc(-c3ccc4[nH]cc(CCN)c4c3)n2)cc1,i,i,i,i,i
O=[N+]([O-])c1ccc(N2CCCNCC2)c2ncccc12,i,-8.07*,i,i,i
CCOC(=O)C1(c2ccccc2)CCN(CCC(C#N)(c2ccccc2)c2ccccc2)CC1,i,i,i,i,i
Clc1ccc(CCC(Cn2ccnc2)Sc2c(Cl)cccc2Cl)cc1 (stereo unspecified),i,nt,i,nt,i
CN1CCN(c2ccc([N+](=O)[O-])c3no[n+]([O-])c23)CC1,i,-8.24*,i,i,i
Fc1ccc(C(OCCN2CCCC2)c2ccc(Br)cc2)cc1 (stereo unspecified),i,-9.77*,i,i,i
CCC(=NCc1ccc2c(c1)OCO2)c1c(O)n(C2CCCCC2)c(=O)[nH]c1=O,i,i,i,i,i
Brc1ccc(-[n+]2c(-c3ccccc3)cc(-c3ccccc3)cc2-c2ccccc2)cc1,i,-8.58*,i,i,i
NC1=C([N+](=O)[O-])C(c2ccc3c(c2)OCO3)c2c(c3ccccc3oc2=O)O1 (stereo unspecified),i,i,i,i,i
Nc1ccccc1-[n+]1c(-c2ccccc2)cc(-c2ccccc2)cc1-c1ccccc1,-7.32*,i,i,i,i
CC[N+](C)(CC)CCCOC(=O)C(O)(c1ccccc1)C1CCCCC1 (stereo unspecified),i,-7.08*,i,i,i
FC(F)(F)c1ccc2c(c1)N(CCCN1CCN(CCCl)CC1)c1ccccc1S2,i,-8.9*,i,i,i
N[C@@H](Cc1c[nH]c2ccccc12)c1nnc(SCc2ccccc2F)o1,i,i,i,i,i
O=C1/C(=C\c2ccccc2)C2OCC=C3CN4CCC56c7ccccc7N1C5C2C3CC46 (stereo unspecified),-6.62*,i,i,i,i
CCOP(=O)(OCC)c1cccc(O)c1,-4.58*,i,i,i,i
O=C1NC(=O)N(c2ccccc2F)C(=O)/C1=C/c1cn(CC(=O)N2CCOCC2)c2ccccc12,i,i,i,9.92*,i
